Measured values published in ChEMBL document CHEMBL1121570, “3-(4-Piperidinylalkyl)indoles, selective inhibitors of neuronal 5-hydroxytryptamine uptake” (J Med Chem, 1980).
Active and inactive are the calls of the source. No cut-off for these calls is given here.

What was measured:
[1] = biological target: Norepinephrine transporter (Rattus norvegicus, UniProt Q9WTR4); assay: Inhibition of uptake of noradrenaline in rat brain hypothalamus; type: functional, tissue-based
Outline: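 Brain synaptosomes from immature female rats (19-21 days) were incubated 5 min at 37 °C with labelled amine at 10⁻⁷ M. Four to six drug concentrations were run in duplicate.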

[2] = biological target: Sodium-dependent serotonin transporter (Homo sapiens, UniProt P31645); type: functional, organism-based
Chain of Sodium-dependent serotonin transporter (Homo sapiens, UniProt P31645) (P31645 whole entry): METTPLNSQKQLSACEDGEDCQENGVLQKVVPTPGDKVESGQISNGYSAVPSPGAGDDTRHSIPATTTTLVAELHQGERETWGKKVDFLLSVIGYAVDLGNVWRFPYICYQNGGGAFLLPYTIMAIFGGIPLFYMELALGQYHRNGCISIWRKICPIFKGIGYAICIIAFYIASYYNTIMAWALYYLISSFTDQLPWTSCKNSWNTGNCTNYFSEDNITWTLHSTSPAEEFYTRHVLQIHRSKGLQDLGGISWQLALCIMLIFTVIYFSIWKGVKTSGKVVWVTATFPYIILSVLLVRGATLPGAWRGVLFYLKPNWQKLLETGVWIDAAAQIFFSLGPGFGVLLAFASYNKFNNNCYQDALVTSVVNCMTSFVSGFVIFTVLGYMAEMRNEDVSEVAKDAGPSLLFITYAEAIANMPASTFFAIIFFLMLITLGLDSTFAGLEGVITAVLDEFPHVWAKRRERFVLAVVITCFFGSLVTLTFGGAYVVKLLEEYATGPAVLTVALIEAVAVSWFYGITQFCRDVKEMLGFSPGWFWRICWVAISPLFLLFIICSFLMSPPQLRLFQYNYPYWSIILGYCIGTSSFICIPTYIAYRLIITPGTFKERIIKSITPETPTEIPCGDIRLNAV

[3] = system: Mus musculus; assay: Compound was tested for potentiation of 5-HTP in mouse after subcutaneous administration; Inactive at 25 mg/kg; type: functional, organism-based; design: dose 25 mg/kg
Outline: (§1)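 Mice in groups of eight received L-5-HTP 100 mg/kg ip in 0.9% NaCl. Drug was given sc 30 min after 5-HTP. Tremor was rated at 75 min (0 none, 1 moderate, 2 severe). ED50 is the dose giving a mean score of 1, derived from the group global scores.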

[4] = biological target: Sodium-dependent serotonin transporter (Rattus norvegicus, UniProt P31652); assay: Inhibition of uptake of 5-HT in rat brain cortex; type: functional, tissue-based
Chain of Sodium-dependent serotonin transporter (Rattus norvegicus, UniProt P31652) (P31652 whole entry): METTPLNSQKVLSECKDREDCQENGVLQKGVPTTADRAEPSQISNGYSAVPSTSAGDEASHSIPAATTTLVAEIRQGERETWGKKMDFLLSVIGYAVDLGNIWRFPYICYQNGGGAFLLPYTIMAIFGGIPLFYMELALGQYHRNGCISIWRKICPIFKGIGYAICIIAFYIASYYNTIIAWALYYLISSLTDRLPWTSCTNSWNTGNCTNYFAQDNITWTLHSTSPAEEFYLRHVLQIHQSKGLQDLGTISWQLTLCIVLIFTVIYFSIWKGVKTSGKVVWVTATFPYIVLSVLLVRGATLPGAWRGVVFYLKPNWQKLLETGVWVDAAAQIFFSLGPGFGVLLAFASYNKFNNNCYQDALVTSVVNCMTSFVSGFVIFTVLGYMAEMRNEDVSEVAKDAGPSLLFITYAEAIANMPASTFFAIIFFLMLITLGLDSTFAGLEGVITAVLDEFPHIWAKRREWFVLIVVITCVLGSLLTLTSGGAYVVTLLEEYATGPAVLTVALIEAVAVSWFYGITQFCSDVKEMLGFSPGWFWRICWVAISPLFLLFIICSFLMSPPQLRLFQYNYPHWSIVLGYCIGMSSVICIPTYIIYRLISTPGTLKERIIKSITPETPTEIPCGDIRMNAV

[5] = system: Rattus norvegicus; assay: Antagonism of tetrabenazine ptosis in rat after oral administration.; type: functional, organism-based
Outline: (§2)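 Rats dosed orally 0.5 h before tetrabenazine (10 mg/kg, sc). Ptosis scored present or absent 1 h later. ED50 taken as the dose preventing ptosis in 50% of animals.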

[6] = biological target: Sodium-dependent dopamine transporter (Rattus norvegicus, UniProt P23977); assay: Inhibition of uptake of dopamine (DA) rat brain striatum; type: functional, tissue-based
Chain of Sodium-dependent dopamine transporter (P23977 whole entry): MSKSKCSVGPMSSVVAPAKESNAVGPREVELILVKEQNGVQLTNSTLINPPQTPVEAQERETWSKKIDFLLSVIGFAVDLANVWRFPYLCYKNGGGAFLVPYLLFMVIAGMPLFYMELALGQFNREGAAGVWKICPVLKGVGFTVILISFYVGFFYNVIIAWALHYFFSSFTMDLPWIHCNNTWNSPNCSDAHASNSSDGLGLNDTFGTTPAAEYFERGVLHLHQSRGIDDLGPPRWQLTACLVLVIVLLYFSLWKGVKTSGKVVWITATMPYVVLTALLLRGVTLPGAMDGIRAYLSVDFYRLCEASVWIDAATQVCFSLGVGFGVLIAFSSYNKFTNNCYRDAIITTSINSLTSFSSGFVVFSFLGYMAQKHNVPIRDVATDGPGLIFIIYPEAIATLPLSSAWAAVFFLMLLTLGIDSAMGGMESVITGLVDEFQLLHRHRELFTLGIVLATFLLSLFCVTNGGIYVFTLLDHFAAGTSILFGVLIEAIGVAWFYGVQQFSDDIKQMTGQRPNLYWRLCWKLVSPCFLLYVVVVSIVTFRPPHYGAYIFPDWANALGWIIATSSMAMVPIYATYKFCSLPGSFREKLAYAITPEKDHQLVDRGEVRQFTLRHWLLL
Outline: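 Brain synaptosomes from immature female rats (19-21 days) were incubated 5 min at 37 °C with labelled amine at 10⁻⁷ M. Four to six drug concentrations were run in duplicate. IC50 is the concentration inhibiting uptake by 50%.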

[7] = system: Mus musculus; assay: Potentiation of 5-HTP in mouse after subcutaneous administration.; type: functional, organism-based; outline: as §1
[8] = system: Rattus norvegicus; assay: Antagonism of tetrabenazine ptosis in rat after oral administration; type: functional; outline: as §2
[9] = system: Mus musculus; assay: Compound was tested for potentiation of 5-HTP in mouse after subcutaneous administration; type: functional; settings: sc; outline: as §1
[10] = system: Mus musculus; assay: Compound was tested for potentiation of 5-HTP in mouse after subcutaneous administration; Inactive at the dose 3 mg/kg; type: functional, organism-based; design: dose 3 mg/kg; outline: as §1
[11] = system: Rattus norvegicus; assay: Antagonism of tetrabenazine ptosis in rat after oral administration; Inactive at the dose 10 mg/kg; type: functional, organism-based; design: dose 10 mg/kg; outline: as §2

Chain of Norepinephrine transporter (Q9WTR4 whole entry): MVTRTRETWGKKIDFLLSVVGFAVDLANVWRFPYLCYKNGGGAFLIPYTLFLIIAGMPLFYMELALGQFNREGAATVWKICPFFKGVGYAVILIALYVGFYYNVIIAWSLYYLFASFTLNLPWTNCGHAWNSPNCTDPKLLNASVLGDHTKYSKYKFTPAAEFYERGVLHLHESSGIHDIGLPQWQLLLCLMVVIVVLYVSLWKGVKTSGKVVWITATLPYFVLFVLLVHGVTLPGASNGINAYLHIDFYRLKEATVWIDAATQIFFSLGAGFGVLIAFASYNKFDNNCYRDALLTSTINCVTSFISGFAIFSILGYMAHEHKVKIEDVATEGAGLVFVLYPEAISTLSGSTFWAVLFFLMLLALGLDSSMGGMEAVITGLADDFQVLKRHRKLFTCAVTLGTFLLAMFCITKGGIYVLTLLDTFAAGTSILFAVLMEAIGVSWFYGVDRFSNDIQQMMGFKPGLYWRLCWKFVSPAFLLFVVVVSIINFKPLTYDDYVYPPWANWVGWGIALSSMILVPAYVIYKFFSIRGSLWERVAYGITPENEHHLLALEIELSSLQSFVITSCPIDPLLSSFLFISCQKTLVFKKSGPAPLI

SMILES | IC50 [1] [nM] | IC50 [2] [nM] | ED50 [3] | IC50 [4] [nM] | AD50 [5] | IC50 [6] [nM] | ED50 [7] | AD50 [8] [mg/kg] | ED50 [9] [mg/kg] | ED50 [10] | AD50 [11]
Cn1cc(CCC2CCNCC2)c2ccccc21 | 1300 | 400 | inactive | 400 | inactive | 30000 |  |  |  |  | 
CN1CCC(CCc2cn(C)c3ccccc23)CC1 | > 10000 | > 1000 |  | 1700 | inactive | > 100000 | inactive |  |  |  | 
CN(C)CCCN1c2ccccc2CCc2ccc(Cl)cc21 [CLOMIPRAMINE] |  |  |  |  |  | 1000 |  | 45 | 6.5 |  | 
Fc1ccc2[nH]cc(CC3CCNCC3)c2c1 | 1000 | 170 |  |  |  | 7000 |  | 100 | 32 |  | 
Brc1ccc2[nH]cc(CC3CCNCC3)c2c1 | 600 | 1000 |  | 700 |  | 8000 |  | 10 |  | inactive | 
COc1ccc2[nH]cc(CC3CCNCC3)c2c1 | 9000 | > 1000 |  | 1000 | inactive | > 100000 | inactive |  |  |  | 
Clc1ccc2[nH]cc(CC3CCNCC3)c2c1 | 1800 | > 1000 |  | 700 |  | 12000 |  |  |  | inactive | inactive
Oc1ccc2c(CCC3CCNCC3)c[nH]c2c1 | 600 | > 1000 |  | 1500 | inactive | 150 | inactive |  |  |  | 
c1ccc2c(CC3CCNCC3)c[nH]c2c1 | 1500 | 550 |  | 50 | inactive | 20000 |  |  | 10 |  | 
CN1CCC(CCc2c[nH]c3ccccc23)CC1 | 40000 | > 1000 |  | 450 | inactive | 6500 | inactive |  |  |  | 
c1ccc(-c2[nH]c3ccccc3c2CCC2CCNCC2)cc1 | 1500 | > 1000 |  | 2200 | inactive | 3500 | inactive |  |  |  | 
c1ccc2c(CCCC3CCNCC3)c[nH]c2c1 | 500 | 60 |  | 40 |  | 3000 |  | 56 | 8 |  | 
Clc1ccc2[nH]cc(CCC3CCNCC3)c2c1 | 650 | 220 |  | 130 | inactive | 1500 | inactive |  |  |  | 
Cc1[nH]c2ccccc2c1CCC1CCNCC1 | 6500 | > 1000 |  | 2500 |  | 23000 | inactive | >100 |  |  | 
COc1ccc2[nH]cc(CCC3CCNCC3)c2c1 | 3000 | > 1000 |  | 140 | inactive | 20000 | inactive |  |  |  | 
Oc1ccc2[nH]cc(CCC3CCNCC3)c2c1 | 1000 | 20 |  | 600 | inactive | 2700 | inactive |  |  |  | 
O=C(O)/C=C/C(=O)O.c1ccc(-n2cc(CCC3CCNCC3)c3ccccc32)cc1 | 400 | > 1000 |  | 1000 |  | 20000 | inactive | > 100 |  |  | 
c1ccc(Cn2cc(CCC3CCNCC3)c3ccccc32)cc1 | 5000 | > 1000 |  | 1900 | inactive | 300 | inactive |  |  |  | 
c1ccc2c(CCC3CCNCC3)c[nH]c2c1 [INDALPINE] | 1600 | 30 |  | 10 |  | 18000 |  |  | 4 |  | 
